Test results from ChEMBL document CHEMBL1144026, “Synthesis and anticonvulsant evaluation of N-substituted isoquinoline AMPA receptor antagonists” (2008).
Calls of active or inactive are those of the source. The rule behind the calls is not given here.

What was measured:
Mus musculus [1] = species on record: Mus musculus; experiment: Anticonvulsant activity against audiogenic clonus seizures in DBA/2 mouse after 30 mins; type: functional; settings: DBA/2, 0.5 h
Method in brief: (§1)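 DBA/2 mice aged 22 to 25 days, of either sex, in groups of 10. Dosed ip (0.1 mL/10 g) as a fresh solution in 50% DMSO/50% saline, or given vehicle. After 30 min, 60 s habituation under a dome, then 12–16 kHz, 109 dB sound for 60 s or until tonic extension. Seizure phase incidence and latency were scored. ED50 (≥32 animals, 95% confidence limits) by Litchfield–Wilcoxon.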

Mus musculus [2] = species on record: Mus musculus; experiment: Anticonvulsant activity against audiogenic tonus seizures in DBA/2 mouse after 30 mins; type: functional; settings: DBA/2, 0.5 h; method in brief: as §1
Pyramidal neuron = experiment: (§2) Reduction in AMPA-mediated current in CA1 pyramidal neurons of Wistar rat at 50 uM after 5 mins by patch clamp technique; type: functional
Method in brief: (§3)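 Whole-cell patch clamp of single CA1 pyramidal neurons; pipette 1.5–3 MΩ, K-gluconate-based intracellular solution. (S)-AMPA 5 μM pulsed for 5 s by fast solution changer; test agent bath-perfused 5 min. Peak amplitude minus baseline and current duration from ≥3 consecutive responses per neuron, control vs drug; unpaired t test per neuron, Wilcoxon matched pairs across neurons.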

[3] = as §2; type: functional, Pyramidal neuron; parameters: scale not given: the % may be the effect or the level left; method in brief: as §3

Structure (SMILES) | ED50 (Mus musculus [1]) [µmol/kg] | ED50 (Mus musculus [2]) [µmol/kg] | Activity (Pyramidal neuron) | Activity [3] [%]
COc1cc2c(cc1OC)C(c1ccccc1)N(C(=O)C(=O)N1CCCC1)CC2 (stereo unspecified) | > 100 | 54.6 | – | –
COc1cc2c(cc1OC)C(c1ccc(Cl)cc1)N(C(=O)C(=O)N1CCOCC1)CC2 (stereo unspecified) | 91 | 46.9 | – | –
CC1=NN=C(c2ccc(N)cc2)c2cc3c(cc2C1)OCO3 | – | – | Active | –
CCN(CC)C(=O)C(=O)N1CCc2cc(OC)c(OC)cc2C1c1ccc(Cl)cc1 (stereo unspecified) | 75.9 | 67.7 | – | –
COc1cc2c(cc1OC)C(c1ccc(Cl)cc1)N(C(=O)C(=O)N1CCCC1)CC2 (stereo unspecified) | 58.1 | 37.2 | – | –
COc1cc2c(cc1OC)C(c1ccccc1)N(C(=O)C(=O)N1CCCCC1)CC2 (stereo unspecified) | 98.1 | 55.3 | – | –
COc1cc2c(cc1OC)C(c1ccc(F)cc1)N(C(=O)C(=O)N1CCCCC1)CC2 (stereo unspecified) | 44.6 | 38.7 | – | 60
COc1cc2c(cc1OC)C(c1ccc(Br)cc1)N(C(=O)C(=O)N1CCCC1)CC2 (stereo unspecified) | 89.2 | 45.4 | – | –
COc1cc2c(cc1OC)C(c1ccc(Cl)cc1)N(C(=O)C(=O)N1CCCCC1)CC2 (stereo unspecified) | 88.4 | 65.3 | – | –
COc1cc2c(cc1OC)C(c1ccc(F)cc1)N(C(=O)C(=O)N1CCCC1)CC2 (stereo unspecified) | > 100 | 73 | – | –
COc1cc2c(cc1OC)C(c1ccc(F)cc1)N(C(=O)C(=O)N1CCOCC1)CC2 (stereo unspecified) | > 100 | 90.2 | – | –
COc1cc2c(cc1OC)C(c1ccc(Br)cc1)N(C(=O)C(=O)N1CCOCC1)CC2 (stereo unspecified) | > 100 | > 100 | – | –
COc1cc2c(cc1OC)C(c1ccccc1)N(C(=O)C(=O)N1CCOCC1)CC2 (stereo unspecified) | > 100 | 72.1 | – | –
COc1cc2c(cc1OC)C(c1ccc(Br)cc1)N(C(=O)C(=O)N1CCCCC1)CC2 (stereo unspecified) | 60.5 | 41.6 | – | –
CCN(CC)C(=O)C(=O)N1CCc2cc(OC)c(OC)cc2C1c1ccc(Br)cc1 (stereo unspecified) | > 100 | > 100 | – | –
CCN(CC)C(=O)C(=O)N1CCc2cc(OC)c(OC)cc2C1c1ccc(F)cc1 (stereo unspecified) | > 100 | > 100 | – | –
CCN(CC)C(=O)C(=O)N1CCc2cc(OC)c(OC)cc2C1c1ccccc1 (stereo unspecified) | 65.1 | 53.3 | – | –
COc1cc2c(cc1OC)C(c1ccc(Br)cc1)N(C(=O)CN1CCCCC1)CC2 (stereo unspecified) | 12.7 | 8.17 | – | –
